Screens as filed in PubChem BioAssay.
Compounds with a hit are over-represented: about 1.9% of the library has one in this group of screens.
ASAP1 inh = inhibitors of human ASAP1 ArfGAP activity; Q9ULH1; ASAP1-stimulated ARF1 GTP hydrolysis, GDP FP detection; inhibition, % at 16.5 µM; hit rate 0.19% among 360,000; AID 624377; in the data active = inhibition above about 25%
Target sequence (Q9ULH1 325-724 limits assumed): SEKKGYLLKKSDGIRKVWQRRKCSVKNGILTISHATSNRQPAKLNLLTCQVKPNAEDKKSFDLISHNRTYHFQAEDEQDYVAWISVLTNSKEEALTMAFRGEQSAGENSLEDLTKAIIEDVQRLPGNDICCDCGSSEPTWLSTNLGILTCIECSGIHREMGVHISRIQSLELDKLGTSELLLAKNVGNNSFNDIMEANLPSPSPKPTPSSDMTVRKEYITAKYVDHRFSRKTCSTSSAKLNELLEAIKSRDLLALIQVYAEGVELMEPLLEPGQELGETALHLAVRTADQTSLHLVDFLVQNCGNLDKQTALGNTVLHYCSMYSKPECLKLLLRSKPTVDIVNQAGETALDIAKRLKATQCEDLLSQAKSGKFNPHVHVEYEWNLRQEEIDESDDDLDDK
PLC-gamma1 inh = inhibitors of human phospholipase C gamma1 | P19174 | AID 720700 | hit rate 0.84% among 370,000 | inhibition, % at 12.2 µM | purified PLC-gamma1, fluorogenic substrate, fluorescence; in the data active = inhibition above about 9.5%
ARFGAP1 inhibitor = inhibits rat ARF GTPase activating protein 1; Q62848; Arfgap1-stimulated ARF1 GTP hydrolysis, GDP FP detection; inhibition, % at 16.5 µM; hit rate 0.26% among 360,000; AID 651572;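 active = inhibition above a per-plate limit, mean inhibition of low control wells plus 3 SD, cut at about 25% in these data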
Target sequence (Q62848 1-136 limits assumed): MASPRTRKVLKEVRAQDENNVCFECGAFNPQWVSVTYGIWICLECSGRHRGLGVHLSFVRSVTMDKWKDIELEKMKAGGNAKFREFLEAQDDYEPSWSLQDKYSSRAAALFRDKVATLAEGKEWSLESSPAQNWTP
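Replicates: Single well per compound | Assay system: Truncated rat Arfgap1 GAP domain | Control set: No-Arfgap1 wells (100%) versus DMSO full-reaction wells (0%) | Times: Enzyme reaction 120 min at 25 °C after 20 min preincubation | Reagent: Human ARF1(Δ1-17)-GTP substrate | Measured by: Tracer-displacement fluorescence polarization with EDTA stop, 620/688 nm | Measure: Percent inhibition of Arfgap1-stimulated GTP hydrolysis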
PLCb3 inh = PLC-beta3 (human) inhibition, primary screen; Q01970; Purified PLC-beta3, fluorogenic substrate, fluorescence; inhibition, % at 12.2 µM; hit rate 0.18% among 370,000; in the data active = inhibition above about 11%
sPLA2-III inh = Inhibits HGIII-sPLA2 liposome hydrolysis, primary screen. Q9NZ20. QFRET BODIPY PC-A2 liposome hydrolysis, fluorescence. inhibition, % at 12.2 µM. hit rate 0.56% among 370,000. AID 743126;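 active = inhibition above mean plus 3 SD of compounds lying within the high and low control bounds, cut at about 19% in these data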
ARFGAP1 confirm = rat ARFGAP1 inhibition, confirmed; shares compounds with ARFGAP1 inhibitor; ARFGAP1-stimulated ARF1 GTP hydrolysis, GDP tracer FP; inhibition, % at 16.5 µM; hit rate 30% among 890; AID 651608;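 active = average inhibition over triplicates above the hit cutoff set in the earlier primary screen, cut at about 25% in these data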
A number is an active result; - = inactive; . = no result shown; + = active, no number; ! = not active in a repeat.

SMILES | ASAP1 inh | PLC-gamma1 inh | ARFGAP1 inhibitor | PLCb3 inh | sPLA2-III inh | ARFGAP1 confirm
COc1ccc(S(=O)(=O)N2CCN(Cc3cc(OC)c(OC)cc3OC)CC2)cc1 | - | - | 27 | - | - | -
O=C(Nc1ccc(CN2CCOCC2)cc1)c1ccc(-c2cc(Cl)ccc2Cl)o1 | - | - | 37 | - | - | 25
COC(=O)[C@]12C[C@H](CC(=O)NCCCCc3ccccc3)C(=O)N(Cc3ccc4c(c3)OCO4)C1=C[C@H](C(C)C)O[C@@H]2C1CC1 | . | - | . | - | - | .
COc1ccc(-c2cc(NC=O)c3ncc(-c4cccc(C(=O)NCCN(C)C)c4)n3c2)cc1 | - | - | 27 | - | - | 27
O=P(OC1CCS(=O)(=O)C1)(c1ccccc1)c1ccccc1 (stereo not given) | - | - | 27 | - | - | -
CCCCNC[C@@]12CO[C@H](c3ccc(Cl)cc3)N1[C@@H](c1ccc(Cl)cc1)SC2 | . | - | . | - | - | .
CCOC(=O)N1C(=O)C[C@](Sc2ccc(OC)cc2)(C(=O)N2CCN(c3ncccn3)CC2)[C@H]1c1ccc(OC)cc1 | . | - | . | - | - | .
CCn1c(C)c(C(C)=O)c(N2CCN(c3ccc(OC)cc3)CC2)nc1=S | - | - | 41 | - | - | -
COc1ccc(NC(=O)c2ccc3c(c2)C(=O)N(Cc2ccncc2)C3=O)cc1S(N)(=O)=O | - | - | 35 | - | - | -
O=C(Nc1cccc(C(F)(F)F)c1)OCCCN1CCC2(CCC(c3ccccc3)CC2)C1=O (stereo not given) | . | - | . | - | - | .
O=C(CCCc1ccccc1)N=C1SC2CS(=O)(=O)CC2N1c1ccccc1F (stereo not given) | - | - | 28.6 | - | - | -
O=C(Cc1ccccc1)Nc1nc2ccccc2s1 | - | - | - | - | - | .
O=C(Cc1c[nH]c2ccccc12)Nc1ccc(Nc2cccnc2)c(-c2cc(F)cc(F)c2)c1 | - | - | 25 | - | - | -
COc1ccc(-n2c(=O)c3c4c(sc3n(CC(=O)Nc3cc(C)[nH]n3)c2=O)CCCC4)c(OC)c1 | - | - | 33 | - | - | 33
C[n+]1c2cc(N)ccc2cc2ccc(N)cc21 | - | - | 25! | - | - | -
COc1cc(/C=N/NC(=O)c2ccc(Cl)c(S(N)(=O)=O)c2)ccc1OCC(N)=O | - | - | 44 | - | - | -
COc1ccccc1C(=O)c1nc2ccccc2n1C | - | - | 25 | - | - | -
O=C(Cc1c[nH]c2ccccc12)Nc1ccc(Nc2cccnc2)c(-c2ccc(OC(F)(F)F)cc2)c1 | - | - | 27 | - | - | -
C#CCN1C(C(=O)OC)CN(CCCCCC)CCS1(=O)=O (stereo not given) | . | - | . | - | - | .
O=C(CN(C(=O)c1csnn1)c1ccccc1F)NCc1ccc2c(c1)OCO2 | - | - | 25 | - | - | -
O=C(CCSc1nnc(-c2ccncc2)o1)Nc1ccccc1Cl | - | - | 29 | - | - | -
CN1C(=O)C2(c3ccccc31)c1c(oc3ccccc3c1=O)C(=O)N2CCO (stereo not given) | - | - | - | - | - | .
CC(C)NC(=O)Cn1c(SCC(=O)N2c3ccccc3CC2C)nc2ccccc21 (stereo not given) | - | - | 31 | - | - | -
COc1cc2oc(-c3ccc(O)cc3)cc(=O)c2c(O)c1OC | - | - | 36 | - | - | -
Cc1cc(NS(=O)(=O)c2ccc(NC(=S)NC(=O)c3cccc(S(=O)(=O)N(C)C)c3)cc2)no1 | - | - | 29 | - | - | 38
SMILES | ASAP1 inh | PLC-gamma1 inh | ARFGAP1 inhibitor | PLCb3 inh | sPLA2-III inh | ARFGAP1 confirm
COc1ccc(OC)c(NC(=O)COc2coc(CN3CCc4ccccc43)cc2=O)c1 | - | - | - | - | - | .
CCc1cc(C(=O)NNC(=S)NCC2CCCO2)cs1 (stereo not given) | - | - | - | - | - | .
CCN(CC)CCNC(=O)c1ccc(NC(=O)c2cn(-c3ccc(F)cc3)nc2-c2cccc(OC)c2)cc1 | - | - | - | - | - | .
O=C(/C=C/c1ccc(Cl)cc1)NC(=S)Nc1ccc(NC(=O)c2ccco2)cc1 | - | - | 86 | - | - | 110
COC(=O)[C@]12C[C@H](CC(=O)N3CCN(C(=O)c4ccco4)CC3)C(=O)N(Cc3ccccc3)C1=C[C@H](C1CCCC1)O[C@@H]2C | - | - | - | - | - | .
O=C(N/N=C/c1cccnc1)c1cc(-c2ccccc2)nc2ccccc12 | - | - | - | - | - | .
COC(=O)[C@]12C[C@H](CC(=O)NCCCN3CCCC3=O)C(=O)N(Cc3ccc(Cl)cc3Cl)C1=C[C@H](C(C)C)O[C@@H]2C1CC1 | . | - | . | - | - | .
O=C(CSc1nnc(-c2ccccc2)n1-c1ccccc1)NN=C/C=C\c1ccccc1[N+](=O)[O-] | . | - | . | - | - | .
N#CCC[C@@H]1CC[C@]2(CCCN(C(=O)c3ccco3)C2)O1 | . | - | . | - | - | .
COc1ccc(CNCCS(=O)(=O)NCc2ccccc2)cc1 | - | - | - | - | - | .
C/C(=C/c1nc(N)n(Cc2ccccc2)c1Cc1ccccc1)Cn1[nH]c(=O)n(-c2ccccc2)c1=O | . | - | . | - | - | .
CCNc1nc(-c2sc(NC(=O)C(C)(C)C)nc2C)c(-n2cc(-c3ccccc3)nn2)s1 | - | - | 32 | - | - | -
CCOc1ccc2nc(NC(=O)Cn3cnc4c3c(=O)n(C)c(=O)n4C)sc2c1 | - | - | 27 | - | - | -
NC1=[N+](Cc2ccccc2)C[C@H]2C(=C3CCCC[C@H]3n3c(=O)n(-c4ccccc4)c(=O)n32)N1 | . | - | . | - | - | .
CC(=O)Nc1ccc(N2C(=O)CC(N3CCSCC3)C2=O)cc1 (stereo not given) | - | - | 25 | - | - | -
COc1cccc(Nc2nc(-c3sc(NC(=O)c4ccccc4)nc3C)cs2)c1 | - | - | 26 | - | - | -
Cc1c(C=O)c(Cl)n(C)c(=O)c1C#N | - | - | 28 | - | - | -
NC(=O)c1ccc(F)cc1 | - | - | - | - | - | .
COc1ccc(N2CC(C(=O)Nc3ccc(S(=O)(=O)Nc4nccs4)cc3)CC2=O)c(OC)c1 (stereo not given) | - | - | 25 | - | - | -
Clc1ccc2c(N/N=C/c3ccccc3Br)ccnc2c1 | - | - | 27 | - | - | 26
COc1ccc(-c2nc(C(=O)NCCCN3CCOCC3)cc3c2[nH]c2ccccc23)cc1OC | - | - | 28 | - | - | -
O=C(O)CCN1C(=O)/C(=C/c2ccc(F)cc2F)SC1=S | . | - | . | - | - | .
O=C(NCc1ccncc1)Nc1ccc(Cc2ccc(NC(=O)NCc3ccncc3)cc2)cc1 | - | - | 27 | - | - | 56
O=C(COC(=O)CNS(=O)(=O)c1ccc2ccccc2c1)Nc1ccccc1Sc1ccccc1 | - | - | 30 | - | - | -
S=C(Nc1cccc(Cl)c1)OCCN1CCCC12CCC(c1ccccc1)CC2 (stereo not given) | . | - | . | - | - | .
Cc1cc(NS(=O)(=O)c2ccc(NS(=O)(=O)c3ccc(Br)cc3)cc2)no1 | - | - | 27 | - | - | -
CC(C)[C@@H](C)/C=C/[C@@H](C)[C@H]1CC[C@@H]2[C@]1(C)CCC1[C@]23C=C[C@]2(C[C@@H](O)CC[C@]12C)N(c1cnccn1)O3 (stereo not given in full) | - | - | - | - | - | .
